Assay results reported in ChEMBL document CHEMBL1275293, “Aqua mediated synthesis of 2-amino-6-benzothiazol-2-ylsulfanyl-chromenes and its in vitro study, explanation of the structure-activity relationships (SARs) as antibacterial agent” (2010).
In brackets after ≈: the same amount, converted by molar mass.

What was measured:
Format in all cases: functional
[1] = tested on: Staphylococcus aureus; experiment: Antimicrobial activity against Staphylococcus aureus by broth microdilution method
Outline: (§1)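 Broth microdilution MIC following the NCCLS standard protocol, run in 96-well plates with 0.2 ml Mueller Hinton broth per well. Compounds were serially doubled from 0.5 to […] μg/ml, with ampicillin as reference. Inoculum was set to McFarland 0.5 turbidity, then diluted to about 5 × 10^5 cfu/ml per well. Plates included broth+inoculum and broth-only controls and were incubated overnight at 37 °C.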

[2] = tested on: Escherichia coli; experiment: Antimicrobial activity against Escherichia coli by broth microdilution method; outline: as §1
[3] = tested on: Staphylococcus epidermidis; experiment: Antimicrobial activity against Staphylococcus epidermidis by broth microdilution method; outline: as §1
[4] = tested on: Pseudomonas aeruginosa; experiment: Antimicrobial activity against Pseudomonas aeruginosa by broth microdilution method; outline: as §1

SMILES | MIC [1] | MIC [2] | MIC [3] | MIC [4]
N#CC1=C(N)Oc2ccc(Sc3nc4ccccc4s3)cc2C1c1ccccc1 (stereo not given) | 4 µg/mL (≈ 9.67 µM) | 16 µg/mL (≈ 38.7 µM) | 8 µg/mL (≈ 19.3 µM) | 32 µg/mL (≈ 77.4 µM)
N#CC1=C(N)Oc2ccc(Sc3nc4ccccc4s3)cc2C1c1cccs1 (stereo not given) | 2 µg/mL (≈ 4.77 µM) | 2 µg/mL (≈ 4.77 µM) | 64 µg/mL (≈ 153 µM) | 32 µg/mL (≈ 76.3 µM)
N#CC1=C(N)Oc2ccc(Sc3nc4ccccc4s3)cc2C1c1ccc(Cl)cc1 (stereo not given) | 4 µg/mL (≈ 8.93 µM) | 32 µg/mL (≈ 71.4 µM) | 32 µg/mL (≈ 71.4 µM) | 16 µg/mL (≈ 35.7 µM)
COc1ccc(C2C(C#N)=C(N)Oc3ccc(Sc4nc5ccccc5s4)cc32)cc1 (stereo not given) | 8 µg/mL (≈ 18 µM) | 32 µg/mL (≈ 72.1 µM) | 16 µg/mL (≈ 36.1 µM) | 2 µg/mL (≈ 4.51 µM)
N#CC1=C(N)Oc2ccc(Sc3nc4ccccc4s3)cc2C1c1ccc2ccccc2c1 (stereo not given) | 16 µg/mL (≈ 34.5 µM) | 16 µg/mL (≈ 34.5 µM) | 32 µg/mL (≈ 69 µM) | 8 µg/mL (≈ 17.3 µM)
N#CC1=C(N)Oc2ccc(Sc3nc4ccccc4s3)cc2C1c1ccc2c(c1)OCO2 (stereo not given) | 8 µg/mL (≈ 17.5 µM) | 1 µg/mL (≈ 2.19 µM) | 4 µg/mL (≈ 8.74 µM) | 8 µg/mL (≈ 17.5 µM)
N#CC1=C(N)Oc2ccc(Sc3nc4ccccc4s3)cc2C1c1c[nH]c2ccccc12 (stereo not given) | 2 µg/mL (≈ 4.42 µM) | 0.5 µg/mL (≈ 1.1 µM) | 32 µg/mL (≈ 70.7 µM) | 16 µg/mL (≈ 35.4 µM)
N#CC1=C(N)Oc2ccc(Sc3nc4ccccc4s3)cc2C1c1cc2ccccc2nc1Cl (stereo not given) | 16 µg/mL (≈ 32.1 µM) | 16 µg/mL (≈ 32.1 µM) | 64 µg/mL (≈ 128 µM) | 16 µg/mL (≈ 32.1 µM)
CCOC(=O)C1=C(N)Oc2ccc(Sc3nc4ccccc4[nH]3)cc2C1c1cccs1 (stereo not given) | 125 µg/mL (≈ 278 µM) | 125 µg/mL (≈ 278 µM) | 125 µg/mL (≈ 278 µM) | 125 µg/mL (≈ 278 µM)
CCOC(=O)C1=C(N)Oc2ccc(Sc3nc4cc(OC)ccc4[nH]3)cc2C1c1cccs1 (stereo not given) | 125 µg/mL (≈ 261 µM) | 125 µg/mL (≈ 261 µM) | 125 µg/mL (≈ 261 µM) | 125 µg/mL (≈ 261 µM)
COc1ccc2[nH]c(Sc3ccc4c(c3)C(c3cccs3)C(C#N)=C(N)O4)nc2c1 (stereo not given) | 250 µg/mL (≈ 578 µM) | 125 µg/mL (≈ 289 µM) | 250 µg/mL (≈ 578 µM) | 125 µg/mL (≈ 289 µM)
CCOC(=O)C1=C(N)Oc2ccc(Sc3nc4cc(OC)ccc4[nH]3)cc2C1c1ccc2c(c1)OCO2 (stereo not given) | 125 µg/mL (≈ 242 µM) | 125 µg/mL (≈ 242 µM) | 125 µg/mL (≈ 242 µM) | 125 µg/mL (≈ 242 µM)
CCOC(=O)C1=C(N)Oc2ccc(Sc3nc4cc(OC)ccc4[nH]3)cc2C1c1ccc([N+](=O)[O-])cc1 (stereo not given) | 64 µg/mL (≈ 123 µM) | 64 µg/mL (≈ 123 µM) | 64 µg/mL (≈ 123 µM) | 32 µg/mL (≈ 61.7 µM)
CCOC(=O)C1=C(N)Oc2ccc(Sc3nc4ccccc4[nH]3)cc2C1c1ccc(Cl)cc1 (stereo not given) | 32 µg/mL (≈ 66.9 µM) | 64 µg/mL (≈ 134 µM) | 64 µg/mL (≈ 134 µM) | 8 µg/mL (≈ 16.7 µM)
N#CC1=C(N)Oc2ccc(Sc3nc4ccccc4[nH]3)cc2C1c1ccc(Cl)cc1 (stereo not given) | 16 µg/mL (≈ 37.1 µM) | 16 µg/mL (≈ 37.1 µM) | 16 µg/mL (≈ 37.1 µM) | 16 µg/mL (≈ 37.1 µM)
CCOC(=O)C1=C(N)Oc2ccc(Sc3nc4ccccc4[nH]3)cc2C1c1ccc([N+](=O)[O-])cc1 (stereo not given) | 16 µg/mL (≈ 32.8 µM) | 16 µg/mL (≈ 32.8 µM) | 32 µg/mL (≈ 65.5 µM) | 8 µg/mL (≈ 16.4 µM)
CCOC(=O)C1=C(N)Oc2ccc(Sc3nc4ccccc4[nH]3)cc2C1c1cccc([N+](=O)[O-])c1 (stereo not given) | 64 µg/mL (≈ 131 µM) | 32 µg/mL (≈ 65.5 µM) | 64 µg/mL (≈ 131 µM) | 32 µg/mL (≈ 65.5 µM)
CCOC(=O)C1=C(N)Oc2ccc(Sc3nc4cc(OC)ccc4[nH]3)cc2C1c1cccc([N+](=O)[O-])c1 (stereo not given) | 125 µg/mL (≈ 241 µM) | 125 µg/mL (≈ 241 µM) | 125 µg/mL (≈ 241 µM) | 125 µg/mL (≈ 241 µM)
CCOC(=O)C1=C(N)Oc2ccc(Sc3nc4cc(OC)ccc4[nH]3)cc2C1c1ccc(Cl)cc1 (stereo not given) | 32 µg/mL (≈ 63 µM) | 64 µg/mL (≈ 126 µM) | 64 µg/mL (≈ 126 µM) | 64 µg/mL (≈ 126 µM)
COc1ccc2[nH]c(Sc3ccc4c(c3)C(c3ccc([N+](=O)[O-])cc3)C(C#N)=C(N)O4)nc2c1 (stereo not given) | 16 µg/mL (≈ 33.9 µM) | 16 µg/mL (≈ 33.9 µM) | 16 µg/mL (≈ 33.9 µM) | 8 µg/mL (≈ 17 µM)
